From ChEMBL document CHEMBL4382197, “Discovery of QCA570 as an Exceptionally Potent and Efficacious Proteolysis Targeting Chimera (PROTAC) Degrader of the Bromodomain and Extra-Terminal (BET) Proteins Capable of Inducing Complete and Durable Tumor Regression” (J Med Chem, 2018)
The source made the active and inactive calls.

Tests used:
MV4-11 [1] = test: Antitumor activity against human MV4-11 cells xenografted in SCID mouse assessed tumor regression at 1 mg/kg, iv administered 3 times per week for 2 weeks; format: functional, organism-based
Outline: (§1)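 MV4;11 xenografts: 5×10^6 cells in 50% Matrigel injected subcutaneously on the dorsal side of SCID mice, one tumor per mouse. Mice randomized at ~100 mm3. Dosed intravenously three times a week for two weeks. Tumor volume = L × W2/2; body weight monitored.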

MOLM-13 = test: Induction of apoptosis in human MOLM13 cells after 24 hrs by Annexin V/propidium iodine-double staining-based flow cytometry; format: functional, cell-based
Outline: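 Leukemia cells were treated for 24 h or 48 h at the indicated concentrations. They were then collected, washed in cold PBS and stained with Annexin V and propidium iodide. Apoptotic fraction was measured by flow cytometry.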

MV4-11 [2] = test: Antitumor activity against human MV4-11 cells xenografted in SCID mouse assessed tumor regression at 5 mg/kg, iv administered 3 times per week for 2 weeks; format: functional, organism-based; outline: as §1
[3] = target: Protein cereblon/Bromodomain-containing protein 2/Cullin-4A (Homo sapiens) (UniProt P25440+Q96SW2+Q13619); test: Protac activity at cereblon/cullin 4A/BRD2 in human RS4:11 cells assessed as BRD2 degradation at 30 to 100 pM after 3 hrs by Western blot analysis; format: cell-based
Mus musculus = test: In vivo Protac activity at cereblon/cullin/BRD4 in tumor of human RS4:11 cells xenografted in SCID mouse assessed as reduction in BRD4 protein expression at 1 to 5 mg/kg, iv administered as single dose and measured at 24 hrs post dose by Western blot analysis; format: functional, organism-based
Outline: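 SCID mice bearing subcutaneous RS4;11 tumors were given a single intravenous dose of 1 or 5 mg/kg. Tumors were harvested at 1, 6 and 24 h, two mice per time point. Tissue was ground in liquid nitrogen and lysed in CST buffer with protease inhibitors. 20 µg lysate per lane was probed for BRD2, BRD3, BRD4, c-Myc and cleaved PARP, with GAPDH as loading control.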

Measured: Activity

Sequence of Protein cereblon/Bromodomain-containing protein 2/Cullin-4A (Homo sapiens) (P25440 whole entry, looked up): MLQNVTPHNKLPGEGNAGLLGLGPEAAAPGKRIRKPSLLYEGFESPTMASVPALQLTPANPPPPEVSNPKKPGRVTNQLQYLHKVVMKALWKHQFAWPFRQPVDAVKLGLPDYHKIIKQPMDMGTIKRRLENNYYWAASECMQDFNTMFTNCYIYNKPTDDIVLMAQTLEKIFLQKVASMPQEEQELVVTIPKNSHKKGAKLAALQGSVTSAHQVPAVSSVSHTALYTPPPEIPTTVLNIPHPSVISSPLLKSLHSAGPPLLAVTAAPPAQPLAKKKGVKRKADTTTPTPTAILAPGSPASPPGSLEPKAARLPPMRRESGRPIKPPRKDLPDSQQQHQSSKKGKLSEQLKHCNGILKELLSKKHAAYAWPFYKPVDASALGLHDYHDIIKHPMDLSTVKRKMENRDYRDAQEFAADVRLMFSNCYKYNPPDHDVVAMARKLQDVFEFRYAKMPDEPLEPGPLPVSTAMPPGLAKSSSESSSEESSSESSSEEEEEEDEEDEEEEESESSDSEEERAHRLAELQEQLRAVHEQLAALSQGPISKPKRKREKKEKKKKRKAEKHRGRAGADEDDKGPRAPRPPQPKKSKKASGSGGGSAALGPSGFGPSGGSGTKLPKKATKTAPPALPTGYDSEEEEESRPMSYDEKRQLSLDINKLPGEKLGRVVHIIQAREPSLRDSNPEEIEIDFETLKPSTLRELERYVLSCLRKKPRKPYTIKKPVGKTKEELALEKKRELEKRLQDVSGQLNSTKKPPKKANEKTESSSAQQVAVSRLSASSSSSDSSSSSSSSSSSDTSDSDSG
Sequence of Protein cereblon/Bromodomain-containing protein 2/Cullin-4A (Homo sapiens) (Q13619 whole entry, looked up): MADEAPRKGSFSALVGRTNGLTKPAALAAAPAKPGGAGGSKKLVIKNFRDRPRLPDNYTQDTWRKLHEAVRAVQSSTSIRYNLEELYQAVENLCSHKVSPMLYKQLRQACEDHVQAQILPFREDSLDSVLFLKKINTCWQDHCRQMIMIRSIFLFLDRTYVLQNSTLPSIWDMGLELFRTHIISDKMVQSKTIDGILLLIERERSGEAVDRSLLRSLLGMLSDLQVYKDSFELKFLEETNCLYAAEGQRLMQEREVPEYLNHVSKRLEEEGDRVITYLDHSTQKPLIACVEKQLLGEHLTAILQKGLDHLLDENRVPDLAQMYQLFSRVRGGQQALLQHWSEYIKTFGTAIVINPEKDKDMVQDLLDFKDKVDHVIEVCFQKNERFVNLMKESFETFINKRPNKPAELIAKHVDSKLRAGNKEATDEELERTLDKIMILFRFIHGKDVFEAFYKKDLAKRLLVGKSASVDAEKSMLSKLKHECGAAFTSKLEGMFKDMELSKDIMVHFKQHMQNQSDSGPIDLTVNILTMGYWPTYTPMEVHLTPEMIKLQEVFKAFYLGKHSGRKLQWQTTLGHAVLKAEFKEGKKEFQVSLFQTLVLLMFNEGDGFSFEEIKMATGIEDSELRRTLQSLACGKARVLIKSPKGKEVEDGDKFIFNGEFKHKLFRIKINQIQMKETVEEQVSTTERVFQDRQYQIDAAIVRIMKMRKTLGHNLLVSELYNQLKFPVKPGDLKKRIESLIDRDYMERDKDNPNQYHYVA
Sequence of Protein cereblon/Bromodomain-containing protein 2/Cullin-4A (Homo sapiens) (Q96SW2 whole entry, looked up): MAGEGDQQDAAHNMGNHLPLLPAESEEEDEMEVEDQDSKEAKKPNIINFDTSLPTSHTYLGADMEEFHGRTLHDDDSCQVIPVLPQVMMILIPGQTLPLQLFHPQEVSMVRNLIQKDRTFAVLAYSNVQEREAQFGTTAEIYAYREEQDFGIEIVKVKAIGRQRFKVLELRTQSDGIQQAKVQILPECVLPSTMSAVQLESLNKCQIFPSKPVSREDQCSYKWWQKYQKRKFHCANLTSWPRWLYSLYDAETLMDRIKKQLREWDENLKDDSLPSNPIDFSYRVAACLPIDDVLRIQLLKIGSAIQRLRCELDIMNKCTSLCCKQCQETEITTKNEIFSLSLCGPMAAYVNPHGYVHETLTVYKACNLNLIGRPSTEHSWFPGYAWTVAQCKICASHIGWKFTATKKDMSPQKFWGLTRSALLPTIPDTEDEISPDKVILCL

Cc1nnc2n1Cc1sc(C#Cc3cnn(CCCC#Cc4cccc5c4CN(C4CCC(=O)NC4=O)C5=O)c3)c(Cc3ccccc3)c1OC2 (stereo not given)
active: MV4-11 [1] | MOLM-13 Dose-dependent effect | MV4-11 [2] | [3] | Mus musculus
